According to paper PMC6811699 (Stem Cells Translational Medicine, 2019):

Tests used:
[1] = tested on: induced sensory neuron cells (iSNs); assay: Resazurin reduction cell viability assay; format: cell-based; settings: Homo sapiens, 48 h, read-out: Detected cell viability IC50
Outline: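 iSNs were specified and matured, reseeded into 96‑well plates, and dosed 24 hours later. Compounds were given as four 10‑fold dilutions, 0.01–10 μM final, with 0.1% DMSO final, in quadruplicate wells, for 48 hours. Medium was then replaced with 10 μg/ml resazurin in snMat medium for 2 hours at 37°C, 5% CO₂. Fluorescence was read at 544/590 nm. There were three biological replicates, reported as mean ± SEM, and IC50 came from the dose–response.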

[2] = tested on: induced sensory neuron cells (iSNs); assay: High-content imaging, neurite length analysis; format: cell-based, human; settings: 48 hours, 0.01–10 μM, treated 24 hours after seeding
Outline: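 iSNs from blood-derived neural precursors, specified (DAPT, SU5402, CHIR99021) then matured (BDNF, GDNF, NGF, NT-3, ascorbic acid, forskolin), reseeded to 96-well plates; dosed 24 h later, 10-fold dilutions, 0.01–10 μM, 0.1% DMSO final, quadruplicate wells, 48 h.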

[3] = read-out: Reported neurite length IC50; literature values; cited from earlier work
patients = settings: cited from earlier work
iSNs = assay: Calcium imaging; format: cell-based, human; settings: iSNs from adult nonmobilized PB, 30 μM α,β-meATP
Outline: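 Mature iSNs were loaded with Fluo‑4‑AM for 1 hour at room temperature, then de‑esterified for 45 minutes. They were washed and kept in Hanks' balanced salt solution with 25 mM HEPES and 5.5 mM glucose. Agonists diluted in this buffer were applied at final 30 μM α,β‑meATP or 1 μM capsaicin to day‑7 iSNs in 96‑well plates. Peak calcium flux was recorded by epifluorescence microscopy with a xenon arc lamp.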

Compound	IC50 [1] [µM]	effect on neurite length / neurite degeneration [2]	IC50 [3] [µM]	NP incidence (patients)	Neurotoxic dose in patients (patients)	cytosolic calcium response (iSNs)
CC(C)C[C@H](NC(=O)[C@H](Cc1ccccc1)NC(=O)c1cnccn1)B(O)O [Bortezomib]	1	neurite degeneration only at the highest tested concentrations	> 100	20–30%	30 mg/m^2	–
N.N.[Cl][Pt][Cl] [Cisplatin]	–	reduced neurite length in the absence of cytotoxicity	> 100	70–100%	–	–
COc1cc([C@@H]2c3cc4c(cc3[C@@H](O[C@@H]3O[C@@H]5CO[C@@H](C)O[C@H]5[C@H](O)[C@H]3O)[C@H]3COC(=O)[C@H]23)OCO4)cc(OC)c1O [Etoposide]	–	reduced neurite length in the absence of cytotoxicity	0.36	–	–	–
CC(=O)O[C@H]1C(=O)[C@@]2(C)[C@H]([C@H](OC(=O)c3ccccc3)[C@]3(O)C[C@H](OC(=O)[C@H](O)[C@@H](NC(=O)c4ccccc4)c4ccccc4)C(C)=C1C3(C)C)[C@]1(OC(C)=O)CO[C@@H]1C[C@@H]2O [Taxol, Paclitaxel]	7.4	reduced neurite length in the absence of cytotoxicity	0.0056 to 0.01	–	–	–
CC[C@]1(O)C[C@H]2CN(CCc3c([nH]c4ccccc34)[C@@](C(=O)OC)(c3cc4c(cc3OC)N(C=O)[C@H]3[C@@](O)(C(=O)OC)[C@H](OC(C)=O)[C@]5(CC)C=CCN6CC[C@]43[C@@H]65)C2)C1 [Vincristine]	0.6	reduced neurite length in the absence of cytotoxicity	–	Up to 20%	5–15 mg/m^2	–
Nc1ncnc2c1ncn2[C@@H]1O[C@H](COP(=O)(O)CP(=O)(O)OP(=O)(O)O)[C@@H](O)[C@H]1O [α,β‐meATP, α,β‐methylene‐ATP]	–	–	–	–	–	robust elevation of cytosolic calcium
